From article PMC12814486 (Bioorganic & medicinal chemistry, 2025) come the findings set out here.

One series deals with T1, rat sEH (Rattus norvegicus, UniProt P80299).
T1 sequence (P80299 1-554): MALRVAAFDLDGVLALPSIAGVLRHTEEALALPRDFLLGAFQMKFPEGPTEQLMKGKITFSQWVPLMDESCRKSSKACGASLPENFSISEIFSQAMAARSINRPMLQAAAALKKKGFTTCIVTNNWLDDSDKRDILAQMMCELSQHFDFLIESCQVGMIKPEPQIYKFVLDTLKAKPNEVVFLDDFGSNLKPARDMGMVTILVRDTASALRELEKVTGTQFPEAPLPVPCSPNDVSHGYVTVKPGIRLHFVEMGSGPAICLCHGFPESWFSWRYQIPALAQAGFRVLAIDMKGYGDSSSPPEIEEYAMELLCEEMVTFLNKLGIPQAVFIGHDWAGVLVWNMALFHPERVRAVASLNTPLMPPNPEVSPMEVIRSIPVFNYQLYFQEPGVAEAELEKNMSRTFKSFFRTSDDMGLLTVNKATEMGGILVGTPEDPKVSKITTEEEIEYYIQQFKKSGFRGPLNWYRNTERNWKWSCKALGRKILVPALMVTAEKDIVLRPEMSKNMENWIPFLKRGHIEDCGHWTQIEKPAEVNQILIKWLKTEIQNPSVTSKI
Nature of the series: sEH inhibition assay. Type of series: biochemical.

The nature of series [1]: Microsomal stability assay in liver microsomes. Type of series: in vitro ADME. Conditions: human, pH 7.4. An outline of the steps: (§1)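 Test compound was taken from a 1 mM DMSO stock. It was preincubated 5 min at 37 °C with liver microsomes in 0.1 M phosphate buffer, pH 7.4. Reaction was started with an NADPH regenerating system (glucose-6-phosphate, NADPH, glucose-6-phosphate dehydrogenase, MgCl2) and quenched with methanol at 0, 10, 20, 30 and 60 min. Samples were centrifuged and read by LC-MS SIM as peak area ratio to internal standard. k = negative slope of ln ratio vs time; CLint = k/P (P = protein concentration). Duplicates or triplicates were averaged.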

Series [2] is described as follows: Microsomal stability assay in liver microsomes. Type of series: in vitro ADME. Conditions: mouse, pH 7.4. An outline of the steps:
as §1
For orientation: Liver microsomes are a subcellular fraction often used to study metabolism.

For another series, the target named is Nociceptin (NOP) (Homo sapiens, UniProt P41146). Nature of the series: NIMH PDSP binding screen. Conditions: read-out: Inhibition (%) Nociceptin (NOP).
Chain of Nociceptin (NOP) (P41146 whole entry): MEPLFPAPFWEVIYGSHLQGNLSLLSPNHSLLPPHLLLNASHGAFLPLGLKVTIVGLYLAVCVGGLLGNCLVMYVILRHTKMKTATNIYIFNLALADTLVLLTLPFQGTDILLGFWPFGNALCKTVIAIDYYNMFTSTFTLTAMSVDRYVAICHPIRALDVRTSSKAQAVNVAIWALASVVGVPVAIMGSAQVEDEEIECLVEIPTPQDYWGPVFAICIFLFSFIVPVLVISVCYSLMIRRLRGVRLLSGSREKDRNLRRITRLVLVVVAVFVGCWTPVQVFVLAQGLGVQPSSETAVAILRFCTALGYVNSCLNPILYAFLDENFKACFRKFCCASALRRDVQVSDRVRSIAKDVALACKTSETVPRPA
The target of another series is T2, 5-HT1A (Homo sapiens, UniProt P08908).
T2 sequence (P08908 1-422): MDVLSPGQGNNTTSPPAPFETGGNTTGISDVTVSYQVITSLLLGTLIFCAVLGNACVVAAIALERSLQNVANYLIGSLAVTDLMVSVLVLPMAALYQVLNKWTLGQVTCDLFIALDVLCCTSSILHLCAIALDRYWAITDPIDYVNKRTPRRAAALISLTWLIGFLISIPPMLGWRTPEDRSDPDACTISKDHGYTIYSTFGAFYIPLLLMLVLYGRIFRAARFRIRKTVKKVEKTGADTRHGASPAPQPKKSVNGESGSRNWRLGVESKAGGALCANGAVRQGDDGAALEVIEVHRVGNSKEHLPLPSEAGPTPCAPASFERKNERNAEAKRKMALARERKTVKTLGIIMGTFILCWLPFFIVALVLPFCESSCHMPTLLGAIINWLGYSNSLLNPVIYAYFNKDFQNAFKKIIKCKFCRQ
Description: NIMH PDSP binding screen. Conditions: read-out: Inhibition (%) 5-HT1A.

A further series addresses 5-HT1D (Homo sapiens, UniProt P28221). Description: NIMH PDSP binding screen. Conditions: read-out: Inhibition (%) 5-HT1D.
For a further series, the target named is 5-HT2B (Homo sapiens, UniProt P41595). Nature of the series: NIMH PDSP binding screen. Conditions: read-out: Inhibition (%) 5-HT2B.
Chain of 5-HT2B (P41595 whole entry, species assumed): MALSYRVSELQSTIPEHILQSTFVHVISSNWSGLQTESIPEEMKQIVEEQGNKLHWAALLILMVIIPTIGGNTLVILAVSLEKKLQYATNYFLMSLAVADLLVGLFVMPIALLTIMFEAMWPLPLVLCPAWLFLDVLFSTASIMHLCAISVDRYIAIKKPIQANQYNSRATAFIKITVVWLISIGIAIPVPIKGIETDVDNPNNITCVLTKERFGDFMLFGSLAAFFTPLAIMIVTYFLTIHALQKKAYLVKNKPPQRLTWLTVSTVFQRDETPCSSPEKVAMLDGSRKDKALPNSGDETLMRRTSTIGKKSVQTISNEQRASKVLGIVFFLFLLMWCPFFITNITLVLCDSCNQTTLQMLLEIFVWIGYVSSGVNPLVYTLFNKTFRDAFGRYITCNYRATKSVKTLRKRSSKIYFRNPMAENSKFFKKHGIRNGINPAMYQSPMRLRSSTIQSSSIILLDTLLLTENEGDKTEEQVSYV
The target in the next series is 5-HT4 (Homo sapiens, UniProt Q13639). Description: NIMH PDSP binding screen. Conditions: read-out: Inhibition (%) 5-HT4.
Chain of 5-HT4 (Q13639 whole entry, species assumed): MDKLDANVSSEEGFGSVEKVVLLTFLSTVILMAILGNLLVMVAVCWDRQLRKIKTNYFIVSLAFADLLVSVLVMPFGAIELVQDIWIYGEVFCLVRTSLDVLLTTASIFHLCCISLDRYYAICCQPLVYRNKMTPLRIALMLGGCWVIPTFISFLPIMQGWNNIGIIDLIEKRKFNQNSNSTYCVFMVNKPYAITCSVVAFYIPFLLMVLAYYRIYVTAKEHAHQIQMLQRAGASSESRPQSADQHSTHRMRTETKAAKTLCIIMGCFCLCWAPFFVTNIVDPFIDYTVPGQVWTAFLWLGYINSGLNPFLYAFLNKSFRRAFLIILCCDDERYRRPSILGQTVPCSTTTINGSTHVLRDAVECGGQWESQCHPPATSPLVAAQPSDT
Another series relates to male Sprague-Dawley rats. Description: Home cage wheel running. Type of series: in vivo, rat. Conditions: 3 mg/kg intraperitoneal, vs vehicle, n = 8/group.

Chain of 5-HT1D (P28221 whole entry, species assumed): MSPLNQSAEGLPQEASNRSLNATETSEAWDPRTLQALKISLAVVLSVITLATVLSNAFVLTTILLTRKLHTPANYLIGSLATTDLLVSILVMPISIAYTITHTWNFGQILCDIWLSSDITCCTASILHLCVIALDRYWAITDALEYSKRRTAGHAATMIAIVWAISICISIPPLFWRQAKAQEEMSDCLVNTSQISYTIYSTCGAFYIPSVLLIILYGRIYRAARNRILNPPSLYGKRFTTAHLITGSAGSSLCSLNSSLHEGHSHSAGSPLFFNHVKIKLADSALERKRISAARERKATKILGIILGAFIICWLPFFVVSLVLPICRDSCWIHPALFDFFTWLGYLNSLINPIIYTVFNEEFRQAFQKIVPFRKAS

Usually IC50 stands for the concentration needed to halve the response being measured. A lower IC50 goes with greater potency in that assay. In general, half-life refers to how long it takes for the measured level to halve. For orientation: microsomal CLint means the capacity of the preparation to metabolise the compound, expressed as a volume cleared per time. Read a high microsomal CLint as rapid turnover. The term inhibition denotes the drop in the measured response relative to a control, in per cent. With `O=C(Nc1ccc(-c2cnc3ccccc3n2)cc1)C1CCN(S(=O)(=O)c2ccccc2Cl)CC1` [Compound 4m, 1-((2-chlorophenyl)sulfonyl)-N-(4-(quinoxalin-2-yl)phenyl)piperidine-4-carboxamide], the IC50 at rat sEH was determined as 300 pM. Moreover, the half-life at 1 µM was more than 60 min in series [1] and 32 min in series [2]. Further, the microsomal CLint at 1 µM in [1] was 22.5 µL/min/mg; in [2], 42.8 µL/min/mg. The inhibition at 10 µM is -5.22 ± 3.98% at Nociceptin (NOP); -18 ± 14.6% on 5-HT1A; -8.07 ± 3.46% on 5-HT1D; -4.41 ± 7.06% at 5-HT2B; 29.6 ± 23.2% at 5-HT4. The “wheel revolutions in the 15 min after drug injection” value with male Sprague-Dawley rats was “significantly lower”.
